Screening data: PubChem, Johns Hopkins Ion Channel Center
Compounds with a hit are over-represented: about 4.1% of the library has one in this group of screens.
RGS4 act = RGS4 potentiation or activation; 310,000 tested, 0.92% active; HEK293 M3R/inducible RGS4, carbachol calcium flux Fluo4; active compounds read low; B-score at 10 µM;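 active means B-score of the integrated calcium signal more than 4 SD below the library mean, with starting fluorescence not abnormally high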;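 further: negative B-score means reduced calcium response which marks RGS4 activation or potentiation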
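Test system: HEK293 cells with stable M3R and inducible RGS4; also added: carbachol at ECmax as muscarinic agonist stimulus; schedule: dye loading 30 min 37 °C, buffer rest 30 min RT; technique: kinetic calcium fluorescence imaging with Fluo4-AM dye, 2 µM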
MrgX1 ag = activates human MrgX1 receptor signaling; Q96LB2; MrgX1-HEK293 cells, Fluo-4 calcium fluorescence, agonist mode; active compounds read high; B-score at 10 µM; 310,000 tested, 0.44% active; AID 588627;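 active means calcium response B-score plate-corrected fluorescence ratio at least 3 library SD, with starting fluorescence B-score inside 5 SD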
Target sequence (Q96LB2 whole entry, looked up): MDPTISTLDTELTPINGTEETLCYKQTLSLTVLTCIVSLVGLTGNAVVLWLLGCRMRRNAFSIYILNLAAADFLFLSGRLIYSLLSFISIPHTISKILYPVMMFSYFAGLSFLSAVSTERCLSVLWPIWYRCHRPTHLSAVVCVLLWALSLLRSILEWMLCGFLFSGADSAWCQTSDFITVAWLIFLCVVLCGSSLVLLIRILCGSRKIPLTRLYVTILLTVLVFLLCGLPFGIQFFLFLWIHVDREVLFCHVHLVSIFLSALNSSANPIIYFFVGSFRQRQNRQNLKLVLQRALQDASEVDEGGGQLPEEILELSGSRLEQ
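Test system: HEK293 cells stably expressing human MrgX1 receptor; Input: fifteen thousand cells per well; Dosing: compound delivered in addition one of three; Schedule: overnight seeding, then 1 h dark dye loading; Technique: Fluo-4 NW calcium fluorescence; Measure: B-scored fluorescence response ratio; Controls: positive and negative controls per plate.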
MrgX1 allo act = human MrgX1 positive allosteric modulation, primary screen. 310,000 tested, 0.63% active. MrgX1-HEK293, Fluo-4 calcium flux, FDSS; active compounds read high. B-score at 10 µM. Q96LB2;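 active means plate-corrected calcium response at least 3 library SD above typical, normal starting fluorescence, not activating the receptor alone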;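 further: compound read alongside a low EC10 to EC30 dose of BAM8-22 agonist; peak minus trough fluorescence over baseline measured at the second addition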
RGS4 block = inhibitors of human RGS4. HEK293 M3R/RGS4 inducible, Fluo-4 calcium flux; active compounds read high; triggered by carbachol at its EC20. AID 463165. 310,000 tested, 0.45% active. P49798. B-score at 10 µM;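 active means B-score, a plate-corrected calcium signal, over three deviations above library mean, with baseline fluorescence within five deviations of library mean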;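 further: RGS4 expression induced by doxycycline in cells with stable M3 receptor; B-score is computed from the integrated fluorescence ratio over baseline after carbachol; higher B-score means a larger calcium signal and so more RGS4 inhibition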
Target sequence (P49798 whole entry, looked up): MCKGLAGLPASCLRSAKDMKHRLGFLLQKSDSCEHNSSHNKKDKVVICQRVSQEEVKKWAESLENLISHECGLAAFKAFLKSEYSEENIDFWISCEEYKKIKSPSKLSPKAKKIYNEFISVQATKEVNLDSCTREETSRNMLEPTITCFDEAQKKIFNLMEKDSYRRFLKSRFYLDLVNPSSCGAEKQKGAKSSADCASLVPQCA
MrgX1 antagonist = human MrgX1 receptor antagonism, primary screen; MRGX1-HEK293 calcium flux, Fluo-4, BAM8-22 antagonism; active compounds read low; B-score at 10 µM; Q96LB2; 310,000 tested, 1.3% active;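 active means calcium-response B-score plate-corrected more than 3 library SD below zero, starting fluorescence within 5 deviations, no agonist response on first addition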;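 further: peak minus trough fluorescence over baseline after final BAM8-22 challenge near maximal dose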
Kir21 block = blocks the mouse Kir2.1 inward-rectifier potassium channel; P35561; HEK293-Kir2.1, FluxOR thallium flux fluorescence; active compounds read low; 310,000 tested, 0.85% active; B-score at 10 µM;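 active means fluorescence ratio B-score at or below minus 3 SD of library scores, with starting-brightness B-score within 2 SD, cut at about -4.2 in these data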;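 further: channel flux triggered by added potassium and thallium sulfate stimulus; B-score of peak minus minimum fluorescence over baseline after thallium stimulus; more negative B-score means stronger Kir2.1 block with less thallium influx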
RGS4 block valid = validation of RGS4 inhibitors | AID 492999 | HEK293 M3R/RGS4, carbachol calcium Fluo-4 fluorescence; carbachol added at its EC20; 0 = buffer wells, 100 = carbachol control | calcium response, % at 10 µM | shares compounds with RGS4 block | 1,700 tested, 65% active;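 active means duplicate-averaged calcium response above the buffer-only control mean plus 5 SD of those controls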;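 further: integrated fluorescence ratio F max minus min over baseline F0; higher response in RGS4-induced cells means RGS4 inhibition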
M3R Ca ctr = counter-screen for RGS4 inhibitors: effect in non-induced cells. shares compounds with RGS4 block. HEK293 M3R non-induced, carbachol calcium Fluo-4; submaximal (EC20) carbachol stimulus; buffer wells 0%, carbachol control wells 100%. activity (percent), % at 10 µM. 1,900 tested, 20% active. AID 493000; call rule not given here;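 further: RGS4 induction absent so cells express M3R without RGS4; higher means more calcium signal and flags a non-specific hit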
M3R basal Ca ctr = signal in non-induced cells without carbachol, RGS4 inhibitor counter-screen; shares compounds with RGS4 block; AID 493001; calcium response (agonist-mode artifact), % at 10 µM; 1,900 tested, 22% active; HEK293 M3R/RGS4 non-induced, Fluo-4 calcium, no carbachol; normalised: buffer wells 0%, carbachol wells 100%;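 active means duplicate-averaged calcium rise in uninduced cells above buffer wells' mean plus 5 SD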
A number is an active result; . = inactive; / = not tested or not shown.

SMILES	RGS4 act	MrgX1 ag	MrgX1 allo act	RGS4 block	MrgX1 antagonist	Kir21 block	RGS4 block valid	M3R Ca ctr	M3R basal Ca ctr
C=CCn1c(SCC(C)=O)nc2sc3c(c2c1=O)CCC3	.	.	.	.	.	.	/	/	/
O=C1Nc2ccccc2/C1=N/N=C/c1cccc(O)c1	.	.	.	8.95	.	.	19.5%	47.0%	.
COc1ccc(S(=O)(=O)NCCC(=O)NCc2ccc(F)cc2)cc1	.	.	.	.	.	.	/	.	.
C=CCn1c(SCCCCCC)nc(O)cc1=O	.	.	.	.	.	.	/	/	/
CC1(C(=O)NCCc2c[nH]c3ccccc23)C=CCN1C(=O)c1ccccc1 (stereo unspecified)	.	.	.	.	.	.	/	/	/
CC(C)(O)C#Cc1ccc(C(=O)N2CCCC(CNS(=O)(=O)c3cccs3)C2)o1 (stereo unspecified)	.	.	.	.	.	.	/	/	/
Cc1cc(C)n2cc(CSc3nnnn3-c3ccc(Cl)cc3)nc2n1	/	.	.	/	.	/	/	/	/
O=S(=O)(NC1CCCCC1)c1ccc(N2CCOCC2)nc1	.	.	.	.	.	.	/	/	/
CN=c1sc(C(=O)Nc2cccc(Cl)c2)cc(=O)n1C	.	.	.	27.8	.	.	14.5%	.	23.0%
COc1cccc(CNc2ccccn2)c1O	.	.	.	.	.	.	/	/	/
CN1CCN(C(=O)c2ccc(Cl)c(S(=O)(=O)N3CCCCC3)c2)CC1	.	.	.	.	.	.	/	/	/
CN(C)c1ccc(C(CNS(=O)(=O)c2ccc3ccccc3c2)N2CCOCC2)cc1 (stereo unspecified)	.	.	.	5.18	.	.	5.0%	.	.
COC(=O)c1ccc(N2NC(=O)/C(=C/c3cc(OC)c(OC)c(OC)c3)C2=O)cc1	.	.	.	4.91	.	.	13.5%	.	.
Clc1ccc(Sc2cc(N3CCOCC3)nc(-c3ccccc3)n2)cc1	.	.	.	7.7	.	.	14%	.	.
CCn1c(C)c(C(C)=O)c(N2CCN(c3ccccn3)CC2)nc1=S	.	.	.	.	.	.	/	/	/
O=C(Nc1ccc(Cl)cc1)OC(CN1CCCCC1)C(F)(F)F (stereo unspecified)	.	.	.	.	.	.	/	/	/
Clc1ccc(C2=Nn3c(nnc3-c3n[nH]c4c3CCC4)SC2)cc1Cl	.	.	.	10.4	.	.	24.0%	.	.
Cc1cccc(N/N=C(\C(N)=O)C2=NC(C)(C)Cc3ccccc32)c1	.	.	13	.	.	.	/	.	.
CC1CCN(Cc2c(O)ccc3c(=O)c(-c4nc5ccccc5s4)c(N)oc23)CC1	.	.	.	6.34	.	.	12.5%	.	.
CC(=O)Nc1ccc(NC(=O)COC(=O)/C(=C/c2ccccc2)n2nnnc2C)cc1	.	.	.	6.4	.	.	18%	.	.
COc1ccc(NC(=O)CC2SC(=NCc3ccccc3OC)NC2=O)cc1 (stereo unspecified)	.	.	.	.	.	.	/	.	.
COc1ccc(N2C(=O)CC(c3ccc(OC(C)C)cc3)C2=O)cc1 (stereo unspecified)	.	.	.	.	.	.	/	/	/
CCSc1nc2ccccc2n1C(=O)/C=C/c1ccc(OC)c(OC)c1	.	.	.	11	.	.	12%	.	.
COc1cc2c(cc1OC)-c1cc(Nc3ccc(C)cc3)nc(=O)n1CC2	.	.	.	.	.	.	/	.	.
O=C(N/N=C/c1c[nH]c2ccccc12)c1ccc2c(c1)OCCO2	.	.	.	.	.	.	/	/	/
SMILES	RGS4 act	MrgX1 ag	MrgX1 allo act	RGS4 block	MrgX1 antagonist	Kir21 block	RGS4 block valid	M3R Ca ctr	M3R basal Ca ctr
CCCc1[nH]nc2c1C(c1cn[nH]c1-c1ccc(F)cc1)C(C#N)=C(N)O2 (stereo unspecified)	.	.	.	16	.	.	38%	44%	15%
O=C(COC(=O)[C@@H]1CCCN1S(=O)(=O)c1ccccc1F)c1ccccc1	.	.	.	.	.	.	/	/	/
Fc1ccccc1CN1CCCC(NC2CCC2)C1 (stereo unspecified)	.	.	.	6.9	.	.	8.0%	.	.
CCN(CC)S(=O)(=O)c1cc(C)c(C)cc1Br	.	.	.	.	.	.	/	/	/
Cc1ccc(C(=O)N/C(=C\c2ccccc2)C(=O)NCc2cccnc2)cc1	.	.	.	.	.	.	.	.	.
Cc1c(C(=O)Oc2cccc3cccnc23)cccc1[N+](=O)[O-]	.	.	.	10	.	.	56%	.	.
CCc1noc(C)c1C(=O)Nc1ccc(S(=O)(=O)N2CCC(C)CC2)cc1	.	.	.	.	.	.	/	/	/
O=C(CCc1ccc(S(=O)(=O)NCCc2ccccc2)cc1)Nc1ccc2c(c1)OCCO2	.	.	.	.	.	.	/	/	/
O=C(NCC1CC1)c1ccc(Nc2nc3ccc(Br)cc3[nH]2)cc1	.	.	.	.	.	.	/	/	/
CC(=O)Nc1cc(Cl)c(N=Cc2ccc(O)cc2O)cc1Cl	.	.	.	8.1	.	.	16.0%	29.0%	.
CCOC(=O)[C@@H]1[C@H]2COc3cc(OC)ccc3[C@H]2N2C(=O)N(c3cccc(Cl)c3)C(=O)[C@]12C	.	.	.	.	.	.	.	.	.
COc1ccc(NC(=O)C(C)N(c2ccc(C)cc2)S(C)(=O)=O)cc1 (stereo unspecified)	.	.	.	.	.	.	/	/	/
CC1(C)CC(C(CCN(Cc2ccccc2)C(=O)c2ccco2)c2ccc(F)cc2)CCO1 (stereo unspecified)	.	.	.	.	.	.	/	/	/
Nc1nc(N2CCOCC2)nc(N(c2ccccc2)c2ccccc2)n1	.	.	.	.	.	.	/	/	/
O=S(=O)(c1ccccc1)c1nnn2c1nc(NC1CCN(Cc3ccccc3)CC1)c1cc(Cl)ccc12	.	.	.	.	.	.	/	/	/
CCN(CC)c1ccc(N2C(=O)/C(=C\c3cccnc3)SC2=S)cc1	.	.	.	7.3	.	.	.	.	.
C=CCN(C(=O)c1csnn1)C(C(=O)NCc1ccc(F)cc1)c1ccc(F)cc1 (stereo unspecified)	.	.	.	.	.	.	/	/	/
O=C(c1ccnc(Cl)c1)N1CCCC(Nc2ccc(F)cc2)C1 (stereo unspecified)	.	.	.	.	.	.	/	/	/
CC(C)C(=O)Nc1ccc2oc(-c3cc(F)c(F)cc3Cl)nc2c1	.	.	.	.	.	.	/	/	/
